# An excerpt weighted towards active compounds, which were near 1.3% of everything screened.
# G6PDH CS: L. mesenteroides G6PDH inhibition counter-screen. Purified L. mesenteroides G6PDH, diaphorase/resazurin coupled fluorescence, 45 min. inhibition, % at 5 µM. 200,000 compounds, 0.12% hits. AID 1020; in the data active = inhibition above about 50%
# Diaph inh CS: diaphorase inhibition or chemical oxidation counter-screen; diaphorase resazurin-to-resorufin fluorescence, NADH, 16 min; bacterial (C. kluyveri) enzyme, not human; 190,000 compounds, 0.69% hits; inhibition, % at 20 µM;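 active = primary screen inhibition at 20 µM above a set limit, cut at about 50% in these data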;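 also: plate controls were DMSO with full reaction for no effect and wells lacking NADH for full effect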
#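 Test system: diaphorase enzyme from Clostridium kluyveri; amount: diaphorase at 0.14 U/mL in enzyme working solution; detection: fluorescence of resorufin formed from resazurin, Ex 544/Em 590 nm; times: reaction incubation of 16 min at room temperature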
# Diaph act CS: diaphorase activation or chemical reduction counter-screen | Diaphorase/resazurin coupled assay, resorufin fluorescence, 16 min; hits give high values; 1 = vehicle wells, 0 = NADH-free wells | activation factor at 20 µM | 190,000 compounds, 0.005% hits | AID 1229;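 active = diaphorase activity raised at least twofold by the compound at 20 µM; inactive = activation factor below 2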
#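 Test system: Clostridium kluyveri diaphorase, purified enzyme; input: enzyme 0.07 U/mL final; buffer or medium: 50 mM HEPES pH 7.4 with 4.542 mM MgCl2, 0.005% Tween 20; also added: 0.114 mM NADH and 0.1 mM resazurin, final amounts; schedule: 16 min enzyme reaction, ambient temperature; technique: fluorescence of resorufin, 544 nm excitation, 590 nm emission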
# PfG6PD inh: PfG6PD (Plasmodium falciparum) enzyme inhibition | PfGluPho enzyme, NADPH resazurin-diaphorase fluorescence | 350,000 compounds, 0.78% hits | inhibition, % at 20 µM;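 active = inhibition reaching at least a set limit at 20 µM in the primary screen, cut at about 59% in these data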;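 also: 0% = DMSO wells with substrate and 100% = DMSO wells lacking glucose-6-phosphate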
# HKDC1 inh: HKDC1 (human) hexokinase inhibition; Q2TB90; recombinant HKDC1, G6PDH/diaphorase resazurin coupled fluorescence; inhibition, % at 20 µM; 340,000 compounds, 0.16% hits; AID 493160;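 active = inhibition above about 35% when tested at 20 µM, limit read from the data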;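 also: plate controls were DMSO wells with enzyme for no effect and DMSO wells lacking enzyme for full effect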
# Target sequence (Q2TB90 whole entry, looked up): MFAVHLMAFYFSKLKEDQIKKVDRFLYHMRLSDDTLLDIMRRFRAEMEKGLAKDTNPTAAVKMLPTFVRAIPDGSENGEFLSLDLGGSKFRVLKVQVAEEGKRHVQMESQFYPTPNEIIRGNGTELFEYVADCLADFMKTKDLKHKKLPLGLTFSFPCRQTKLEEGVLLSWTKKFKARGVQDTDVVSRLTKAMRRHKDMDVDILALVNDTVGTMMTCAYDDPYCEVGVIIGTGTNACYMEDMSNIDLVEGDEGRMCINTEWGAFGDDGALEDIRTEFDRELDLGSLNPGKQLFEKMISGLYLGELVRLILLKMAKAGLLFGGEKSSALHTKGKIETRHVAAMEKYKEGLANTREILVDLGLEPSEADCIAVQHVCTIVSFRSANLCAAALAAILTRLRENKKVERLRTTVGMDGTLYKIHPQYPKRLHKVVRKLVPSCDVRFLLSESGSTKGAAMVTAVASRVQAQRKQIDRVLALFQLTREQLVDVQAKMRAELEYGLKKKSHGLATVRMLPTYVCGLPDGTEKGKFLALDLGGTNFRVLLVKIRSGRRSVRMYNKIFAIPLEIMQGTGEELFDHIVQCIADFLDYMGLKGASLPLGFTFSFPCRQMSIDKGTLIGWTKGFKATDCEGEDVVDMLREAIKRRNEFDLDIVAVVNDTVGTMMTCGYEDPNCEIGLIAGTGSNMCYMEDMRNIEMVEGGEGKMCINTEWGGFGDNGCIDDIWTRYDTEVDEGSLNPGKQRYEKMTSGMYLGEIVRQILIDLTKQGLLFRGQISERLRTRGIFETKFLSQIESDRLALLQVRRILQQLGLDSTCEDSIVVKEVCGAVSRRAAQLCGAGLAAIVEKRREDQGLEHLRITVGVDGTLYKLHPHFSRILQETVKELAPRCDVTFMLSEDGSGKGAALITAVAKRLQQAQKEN
#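 test system = in-house recombinant HK5 (HKDC1) enzyme | amount = HKDC1 at 5 µg/mL | control set = DMSO-enzyme wells negative, buffer-substituted wells positive | compound = one dose of 20 µM, 1% DMSO | schedule = reaction time 90 min, room temperature, protected from light | technique = resorufin fluorescence at 613 nm | reagent = glucose with 1 mM ATP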
# PfGluPho conf: PfG6PD inhibition, single-dose confirmed. recombinant PfGluPho, NADPH-diaphorase-resazurin fluorescence. shares compounds with PfG6PD inh. 2,400 compounds, 34% hits. inhibition, % at 20 µM;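 active = inhibition of at least 50% at 20 µM in any single replicate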;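 also: 0% = DMSO with substrate and 100% = DMSO lacking glucose-6-phosphate substrate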
# Diaph ctr 10uM: counter-screen for P. falciparum G6PD inhibitors: diaphorase inhibitors, oxidizers; shares compounds with PfG6PD inh; diaphorase-coupled resazurin reduction, fluorescence, NADPH 10 uM; inhibition, % at 20 µM; 820 compounds, 39% hits; AID 504862;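 active = average inhibition reaching 50% or more with the compound at 20 µM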;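 also: resorufin red fluorescence formed as diaphorase reduces resazurin using NADPH; 0% = DMSO with enzyme and 100% = DMSO without enzyme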
# Diaph ctr 30uM: inhibits diaphorase or oxidizes, flagging false PfG6PD hits | shares compounds with PfG6PD inh | 820 compounds, 29% hits | Diaphorase/resazurin coupled assay, resorufin fluorescence, 30 uM NADPH | inhibition, % at 20 µM | AID 504863;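 active = inhibition averaging 50% or more, tested at 20 µM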;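 also: 0% = DMSO with enzyme and 100% = DMSO wells lacking diaphorase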
# * marks the source's active call; other numbers are inactive results; x = no result given.
SMILES,G6PDH CS,Diaph inh CS,Diaph act CS,PfG6PD inh,HKDC1 inh,PfGluPho conf,others
CCc1nc(N2CCC3(CC2)OCCO3)c2nnn(Cc3ccccc3)c2n1,5,11,0.9,7,2,x,
COc1cccc(CNCC(=O)NC(=O)NC2CCCC2)c1,x,x,x,8,-4,x,
CCCOc1ccc(N)cc1N,42,38,0.6,115*,26,70*,Diaph ctr 10uM=52*;Diaph ctr 30uM=51*
C=CCSc1nnc(NC(=O)c2ccc(Cl)nc2)s1,3,-1,1,82*,3,78*,Diaph ctr 10uM=72*;Diaph ctr 30uM=49
Cc1ccc(OS(=O)(=O)c2c(C)nn(C)c2Cl)c(C)c1,x,x,x,75*,-1,34,
CC1CCCC(C)N1C(=O)COC(=O)CNS(=O)(=O)c1ccc2ccccc2c1 (stereo not drawn),x,x,x,-4,x,x,
O=C(CSc1nc2ccccc2n1CCc1ccccc1)N1CCOCC1,-10,12,0.9,12,-8,x,
CCOc1ccc2c(c1)C(C)=CC(C)(C)N2,x,x,x,90*,13,33,
CC1(C)CC(=O)C=C(c2n[nH]nc2C2CCCCC2)C1,x,x,x,17,x,x,
O=C1Nc2ccccc2C(=O)C1(Cl)Cc1ccccc1 (stereo not drawn),9,12,0.9,70*,7,66*,Diaph ctr 10uM=-2;Diaph ctr 30uM=-6
CCCCn1c(N)c(N(CC(C)C)C(=O)CN2C(=O)NC3(CCC(C(C)(C)CC)CC3)C2=O)c(=O)[nH]c1=O (stereo not drawn),x,x,x,-28,-1,x,
Cc1cc(C)c2c(=O)n(CC(=O)Nc3ccc(Br)c(C)c3)sc2n1,x,x,x,112*,6,80*,Diaph ctr 10uM=-7;Diaph ctr 30uM=-14
O=C(NC1CCN(Cc2ccc(Cl)cc2Cl)CC1)c1ccccc1,x,x,x,35,-1,x,
CCOc1ccccc1Oc1nc(-c2ccccc2O)nc2ccccc12,x,x,x,86*,2,15,
CN1CCN(C(=S)C(=O)Nc2ccc(Br)cc2)CC1,10,9,0.9,81*,-9,74*,Diaph ctr 10uM=-9;Diaph ctr 30uM=-4
Cc1cc(C)c2c(=O)n(CC(=O)NC3CCCC3)sc2n1,x,x,x,90*,1,73*,Diaph ctr 10uM=-32;Diaph ctr 30uM=-16
CCC1NC(=O)c2cc3ccccc3cc2-n2c1nc1cc(OC)c(OC)cc1c2=O (stereo not drawn),x,x,x,7,x,x,
O=[N+]([O-])c1cc2cccnc2c2ncccc12,x,x,x,18,4,x,
CC(C)(C)c1ccc(C(=O)Nc2cccc([N+](=O)[O-])c2)cc1,-6,5,1,74*,5,-1,
COc1ccc(S(=O)(=O)N2CCCOC2CNC(=O)C(=O)NCc2ccccn2)cc1 (stereo not drawn),x,x,x,-4,1,x,
O=C(CCNC(=O)c1ccccc1Cl)NCCC1=CCCCC1,x,x,x,9,-4,x,
Cc1c(Cc2ccc3c(c2)OCO3)sc(NC(=O)c2cccc3ccccc23)c1C(N)=O,11,21,0.8,87*,-9,30,
COc1cc(C)c(CN2CCN(C(C)C(=O)NC(C)c3ccccc3)CC2)cc1OC (stereo not drawn),x,x,x,-4,-3,x,
S=c1[nH]c(-c2ccccc2)cn1/N=C/c1cccs1,x,x,x,63*,-2,27,
CC1(C)Nc2ccc(O)cc2-c2c1ssc2=S,8,45,0.6,72*,12,55*,Diaph ctr 10uM=0;Diaph ctr 30uM=10
SMILES,G6PDH CS,Diaph inh CS,Diaph act CS,PfG6PD inh,HKDC1 inh,PfGluPho conf,others
CC1(C)CC(=O)C2=C(C1)NC1=C(C(=O)c3ccccc31)C2c1ccc(Cl)cc1 (stereo not drawn),17,21,0.8,68*,9,14,
Cc1[nH]c(=S)c(C#N)c(C)c1CCC#N,x,x,x,69*,-3,51*,Diaph ctr 10uM=11;Diaph ctr 30uM=-3
Cc1ccc(OCCOC(=O)c2cccc(S(=O)(=O)N3CC(C)OC(C)C3)c2)cc1 (stereo not drawn),x,x,x,3,-1,x,
O=C1N=C(c2ccccc2)S/C1=C\c1cccs1,-3,27,0.7,63*,4,30,
O=C(CSc1ccccc1F)NC(=O)NC1CCCC1,x,x,x,-1,x,x,
Cc1cc(O)c(C(C)C)cc1N=Cc1ccc(N(C)C)cc1,x,x,x,106*,25,83*,Diaph ctr 10uM=87*;Diaph ctr 30uM=43
Cc1c(CCC(=O)N[C@@H](CC(C)C)C(=O)O)c(=O)oc2cc3oc4c(c3cc12)CCCC4,x,x,x,-20,5,x,
CC(C)c1nnc(NC(=O)CCC2CCCCC2)s1,x,x,x,4,-3,x,
COC(=O)c1sc(NC(=S)NNC(=O)c2c(Br)c(C)nn2C)c(C(=O)OC)c1C,x,x,x,61*,-5,38,
COc1cc(SC)ccc1C(=O)Nc1ccc2ncccc2c1,x,x,x,81*,-2,12,
O=C1CN(S(=O)(=O)c2cccc(C(=O)O)c2)c2ccccc2N1,x,x,x,0,-5,x,
C[C@H](CO)N1C[C@H](C)[C@@H](CN(C)C(=O)Nc2ccc(C(F)(F)F)cc2)Oc2c(cccc2N(C)C)C1=O,x,x,x,82*,-1,64*,Diaph ctr 10uM=54*;Diaph ctr 30uM=48
O=c1ccn(-c2cccc(C(F)(F)F)c2)nc1-c1ccn(-c2ccccc2)n1,-21,15,0.8,91*,1,73*,Diaph ctr 10uM=66*;Diaph ctr 30uM=55*
COc1cc(NC(C)CCCN)c2ncccc2c1 (stereo not drawn),x,x,x,30,13,x,
O=C(O)c1cc(N2C(=O)C=CC2=O)cc(N2C(=O)C=CC2=O)c1,x,x,x,121*,-1,105*,Diaph ctr 10uM=-23;Diaph ctr 30uM=5
O=C(Nc1nc2c(s1)CCCC2)c1ccc(Br)s1,5,13,0.9,68*,-7,26,
Cc1ccccc1-n1c(N)c(C(=O)Nc2ccc(F)cc2)sc1=S,7,4,1,34,-2,x,
COc1cc2c(cc1CNC[C@H]1O[C@@H](n3cnc4c(N)ncnc43)[C@H](O)[C@@H]1O)OCO2,x,x,x,9,-1,x,
CN1CCSc2ccc(C(=O)NCc3cccc(F)c3)cc21,x,x,x,69*,2,-20,
Cc1cccc(C(=O)Nc2ccc(C(=O)c3ccncc3)cc2)c1,x,x,x,64*,x,10,
O=S(=O)(c1cccc(C(F)(F)F)c1)N1CCN(S(=O)(=O)c2ccc3c(c2)OCCO3)CC1,x,x,x,-1,-3,x,
COC(=O)c1c(NC(=O)c2ccccc2C(=O)O)sc2c1CCCC2,x,x,x,-31,x,x,
Cc1ccc(C)c2c1cc(C)c1nnc(SCC(=O)c3cccs3)n12,-7,11,0.9,60*,3,36,
COc1cc(N(C(C)=O)c2ccc(O)c(C(=O)O)c2)c2ncccc2c1,x,x,x,14,x,x,
CC(OC(=O)CCNS(=O)(=O)c1ccc(Cl)cc1)C(=O)N(C)Cc1ccccc1 (stereo not drawn),x,x,x,6,x,x,
C=CCN(CC=C)C(=S)NC(=O)c1ccc([N+](=O)[O-])cc1,-4,16,0.8,86*,-6,-7,
O=C(NCCCN1CCOCC1)c1sc2cc([N+](=O)[O-])ccc2c1Cl,1,6,0.9,88*,15,95*,Diaph ctr 10uM=-22;Diaph ctr 30uM=-21
